According to ChEMBL document CHEMBL4354819, “Discovery of Novel Small Molecule Dual Inhibitors Targeting Toll-Like Receptors 7 and 8” (J Med Chem, 2019):

Columns and labels:
Toll-like receptor 7 = target: T1, Toll-like receptor 7 (Homo sapiens, UniProt Q9NYK1); test: Inhibition of human TLR7 expressed in HEK293 cells assessed as reduction in R848-induced NFkappaB production incubated for 16 hrs by quanti-blue SEAP assay; assay type: cell-based
T1 sequence (Q9NYK1 whole entry): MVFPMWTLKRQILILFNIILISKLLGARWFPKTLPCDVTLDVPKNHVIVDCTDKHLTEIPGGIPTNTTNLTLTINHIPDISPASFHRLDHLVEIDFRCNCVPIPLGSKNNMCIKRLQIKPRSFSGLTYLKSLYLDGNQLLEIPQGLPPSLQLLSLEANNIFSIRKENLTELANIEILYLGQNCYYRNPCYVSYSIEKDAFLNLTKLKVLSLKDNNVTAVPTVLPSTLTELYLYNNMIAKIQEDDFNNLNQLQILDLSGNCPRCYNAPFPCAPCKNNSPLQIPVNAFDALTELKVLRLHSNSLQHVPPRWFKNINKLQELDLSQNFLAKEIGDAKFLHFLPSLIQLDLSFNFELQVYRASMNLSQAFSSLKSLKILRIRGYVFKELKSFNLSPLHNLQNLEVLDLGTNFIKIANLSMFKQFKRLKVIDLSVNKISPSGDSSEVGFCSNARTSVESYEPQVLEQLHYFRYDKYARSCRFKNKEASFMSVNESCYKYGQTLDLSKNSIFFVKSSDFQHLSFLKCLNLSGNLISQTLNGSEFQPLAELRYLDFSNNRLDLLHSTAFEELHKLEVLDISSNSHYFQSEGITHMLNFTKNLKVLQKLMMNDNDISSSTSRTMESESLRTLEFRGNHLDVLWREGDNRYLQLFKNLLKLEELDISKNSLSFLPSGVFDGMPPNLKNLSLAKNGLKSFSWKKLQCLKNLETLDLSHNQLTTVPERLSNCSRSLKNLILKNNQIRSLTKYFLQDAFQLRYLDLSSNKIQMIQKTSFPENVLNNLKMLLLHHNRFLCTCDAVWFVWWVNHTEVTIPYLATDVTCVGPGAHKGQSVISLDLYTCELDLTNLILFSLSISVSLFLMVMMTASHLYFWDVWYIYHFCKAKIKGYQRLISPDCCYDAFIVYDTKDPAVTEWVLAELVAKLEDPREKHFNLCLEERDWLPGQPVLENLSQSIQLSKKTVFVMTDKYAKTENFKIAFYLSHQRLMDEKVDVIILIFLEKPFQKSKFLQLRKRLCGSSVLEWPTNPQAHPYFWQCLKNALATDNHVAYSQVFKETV
Method in brief: (§1)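 HEK 293-Blue cells stably expressing hTLR7 or hTLR8 with an inducible SEAP reporter were incubated 16 h with compound under 1 µg/mL R848 stimulation. SEAP was read at 620 nm. Data were normalized to the R848 control, and IC50 was taken from concentration-response curves. […] Mean ± s.d., n = 3 independent experiments.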

Toll-like receptor 8 = target: T2, Toll-like receptor 8 (Homo sapiens, UniProt Q9NR97); test: Inhibition of human TLR8 expressed in HEK293 cells assessed as reduction in R848-induced NFkappaB production incubated for 16 hrs by quanti-blue SEAP assay; assay type: cell-based; method in brief: as §1
T2 sequence (Q9NR97 whole entry): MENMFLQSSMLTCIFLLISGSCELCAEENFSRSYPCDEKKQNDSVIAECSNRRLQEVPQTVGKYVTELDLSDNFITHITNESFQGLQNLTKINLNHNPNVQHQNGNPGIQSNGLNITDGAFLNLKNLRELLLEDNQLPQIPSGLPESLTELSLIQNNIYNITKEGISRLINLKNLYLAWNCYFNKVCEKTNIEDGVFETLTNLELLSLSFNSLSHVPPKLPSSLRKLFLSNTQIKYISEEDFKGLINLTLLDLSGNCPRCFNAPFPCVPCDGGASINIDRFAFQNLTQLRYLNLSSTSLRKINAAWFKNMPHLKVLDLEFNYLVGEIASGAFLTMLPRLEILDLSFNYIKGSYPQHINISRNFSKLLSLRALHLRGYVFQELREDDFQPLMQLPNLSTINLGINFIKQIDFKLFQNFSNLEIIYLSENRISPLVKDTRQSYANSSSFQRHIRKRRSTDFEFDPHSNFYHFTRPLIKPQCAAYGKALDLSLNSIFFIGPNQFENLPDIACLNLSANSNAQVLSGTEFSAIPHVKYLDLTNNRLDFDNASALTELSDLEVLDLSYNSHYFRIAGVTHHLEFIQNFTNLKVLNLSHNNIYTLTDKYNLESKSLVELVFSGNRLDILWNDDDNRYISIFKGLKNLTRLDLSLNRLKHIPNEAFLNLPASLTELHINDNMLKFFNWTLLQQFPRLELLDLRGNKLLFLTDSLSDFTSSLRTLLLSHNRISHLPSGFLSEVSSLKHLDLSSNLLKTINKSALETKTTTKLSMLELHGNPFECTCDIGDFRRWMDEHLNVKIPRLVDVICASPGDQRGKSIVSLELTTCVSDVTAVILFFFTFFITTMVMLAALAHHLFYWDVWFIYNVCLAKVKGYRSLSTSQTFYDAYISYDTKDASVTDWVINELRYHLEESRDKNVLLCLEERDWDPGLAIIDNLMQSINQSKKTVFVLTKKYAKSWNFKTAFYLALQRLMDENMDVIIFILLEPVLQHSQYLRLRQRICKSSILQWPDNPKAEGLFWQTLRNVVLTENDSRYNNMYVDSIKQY

[1] = target: T3, Toll-like receptor 7 (Homo sapiens) (UniProt Q9NYK1); test: Inhibition of human TLR7 expressed in HEK293 cells assessed as reduction in R848-induced NFkappaB production at 50 uM incubated for 16 hrs by quanti-blue SEAP assay relative to control; assay type: cell-based; method in brief: as §1
T3 sequence (whole entry): T1 sequence (Q9NYK1 whole entry)

[2] = target: T4, Toll-like receptor 8 (Homo sapiens) (UniProt Q9NR97); test: Inhibition of human TLR8 expressed in HEK293 cells assessed as reduction in R848-induced NFkappaB production at 50 uM incubated for 16 hrs by quanti-blue SEAP assay relative to control; assay type: cell-based; method in brief: as §1
T4 sequence (whole entry): T2 sequence (Q9NR97 whole entry)

[3] = target: Toll-like receptor 7 (Homo sapiens) (UniProt Q9NYK1); test: Inhibition of human TLR7 expressed in HEK293 cells assessed as reduction in R848-induced NFkappaB production incubated for 16 hrs by quanti-blue SEAP assay; conditions: concentration not given here
[4] = target: Toll-like receptor 8 (Homo sapiens) (UniProt Q9NR97); test: Inhibition of human TLR8 expressed in HEK293 cells assessed as reduction in resiquimod-induced NFkappaB production at 1.5 to 5 uM incubated for 16 hrs by quanti-blue SEAP assay
[5] = target: T3, Toll-like receptor 7 (Homo sapiens); test: Inhibition of human TLR7 expressed in HEK293 cells assessed as reduction in resiquimod-induced NFkappaB production at 1.5 to 5 uM incubated for 16 hrs by quanti-blue SEAP assay; assay type: cell-based
Method in brief: (§2)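 Selectivity panel in stably transfected HEK 293-Blue cells, each overexpressing one human TLR with an inducible SEAP reporter. Agonists: Pam3CSK4 (TLR1/2), Pam2CSK4 (TLR2/6), poly(I:C) (TLR3), LPS (TLR4), R848 (TLR7/8), ODN 2006 (TLR9). Cells were exposed to compound for 16 h. Activity = (raw − untreated)/(ligand + solvent − untreated), with ligand + solvent set as 100%.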

[6] = target: T4, Toll-like receptor 8 (Homo sapiens); test: Inhibition of human TLR8 expressed in HEK293 cells assessed as reduction in R848-induced NFkappaB production at 1.5 to 5 uM incubated for 16 hrs by quanti-blue SEAP assay; assay type: cell-based; method in brief: as §2

Structure (SMILES): Fc1cccc(Cl)c1CNc1ccc(Oc2cc(C(F)(F)F)cc(C(F)(F)F)c2)cc1
- IC50 (Toll-like receptor 7): > 50 µM
- IC50 (Toll-like receptor 8): > 50 µM

Structure (SMILES): O=C(Nc1ccc(Oc2cc(C(F)(F)F)cc(C(F)(F)F)c2)cc1)c1ccc(I)cc1F
- IC50 (Toll-like receptor 7): > 50 µM
- IC50 (Toll-like receptor 8): > 50 µM

Structure (SMILES): Nc1cccc(F)c1C(=O)Nc1ccc(Oc2cc(C(F)(F)F)cc(C(F)(F)F)c2)cc1
- inhibition [1]: 20 to 30%
- inhibition [2]: 20 to 30%

Structure (SMILES): O=C(Nc1ccc(Oc2cc(C(F)(F)F)cc(C(F)(F)F)c2)cc1)c1ccc2nc[nH]c2c1
- IC50 (Toll-like receptor 7): > 50 µM
- inhibition [2]: 20 to 30%

Structure (SMILES): CN(C(=O)c1c(F)cccc1Cl)c1ccc(Oc2cc(C(F)(F)F)cc(C(F)(F)F)c2)cc1
- inhibition [3]: 0%
- IC50 [4]: 2.9 µM

Structure (SMILES): O=C(Nc1ccc(Oc2cc(F)cc(C(F)(F)F)c2)cc1)c1c(F)cccc1Cl
- IC50 (Toll-like receptor 8): 1.59 µM

Structure (SMILES): O=C(Nc1ccc(Oc2cc(C(F)(F)F)cc(C(F)(F)F)c2)cc1)c1ccco1
- inhibition [5]: 0%
- inhibition [6]: 0%

Structure (SMILES): O=[N+]([O-])c1c(Cl)cccc1Oc1ccc(-c2nnco2)cc1
- IC50 (Toll-like receptor 8): 0.77 µM

Structure (SMILES): N#Cc1c(Cl)cccc1COc1ccc(-c2nnco2)cc1
- IC50 (Toll-like receptor 8): 2.52 µM

Structure (SMILES): O=C(Nc1c(F)cccc1Cl)c1ccc(Oc2cc(C(F)(F)F)cc(C(F)(F)F)c2)cc1
- inhibition [3]: 0%
- IC50 [4]: 7.1 µM

Structure (SMILES): O=C(Nc1ccc(Oc2cc(C(F)(F)F)cc(C(F)(F)F)c2)cc1)c1sccc1Cl
- IC50 (Toll-like receptor 8): 3.2 µM
- inhibition [5]: 0%

Structure (SMILES): C#Cc1cccc(F)c1C(=O)Nc1ccc(Oc2cc(C(F)(F)F)cc(C(F)(F)F)c2)cc1
- inhibition [5]: 0%
- inhibition [6]: 0%

Structure (SMILES): O=C(Nc1ccc(Oc2cc(C(F)(F)F)cc(C(F)(F)F)c2)cc1)c1c(F)cccc1C(F)(F)F
- inhibition [1]: 20 to 30%
- inhibition [2]: 20 to 30%

Structure (SMILES): O=C(Nc1ccc(Oc2cc(C(F)(F)F)cc(C(F)(F)F)c2)cc1)c1ccccc1F
- IC50 (Toll-like receptor 7): > 50 µM
- IC50 (Toll-like receptor 8): 3 µM

Structure (SMILES): O=C(Nc1ccc(Oc2cc(C(F)(F)F)cc(C(F)(F)F)c2)cc1)c1c(F)cccc1F
- inhibition [6]: 0%

Structure (SMILES): O=C(Nc1ccc(Oc2cc(C(F)(F)F)cc(C(F)(F)F)c2)cc1)c1c(F)cccc1OC(F)(F)F
- IC50 (Toll-like receptor 7): > 50 µM
- IC50 (Toll-like receptor 8): > 50 µM

Structure (SMILES): O=C(Nc1ccc(Oc2cc(C(F)(F)F)cc(C(F)(F)F)c2)cc1)c1cc(I)ccc1F
- inhibition [5]: 0%
- inhibition [2]: 20 to 30%

Structure (SMILES): O=C(Nc1ccc(Oc2cc(O)cc(C(F)(F)F)c2)cc1)c1c(F)cccc1Cl
- inhibition [5]: 0%
- inhibition [6]: 0%

Structure (SMILES): O=C(Nc1ccc(Oc2cc(I)cc(C(F)(F)F)c2)cc1)c1c(F)cccc1Cl
- IC50 (Toll-like receptor 8): > 5 µM

Structure (SMILES): Nc1ccc(C(=O)Nc2ccc(Oc3cc(C(F)(F)F)cc(C(F)(F)F)c3)cc2)c(F)c1
- IC50 (Toll-like receptor 7): > 50 µM
- IC50 (Toll-like receptor 8): > 50 µM

Structure (SMILES): O=C(Nc1ccc(Oc2cc(C(F)(F)F)cc(C(F)(F)F)c2)cc1)C1CCCCC1
- inhibition [5]: 0%
- inhibition [6]: 0%

Structure (SMILES): N#Cc1c(Cl)cccc1Oc1ccc(-c2ncco2)cc1
- inhibition [6]: 0%
